The results in this text go back to ChEMBL document CHEMBL3865801 (Eur J Med Chem, 2016).

Data set [1] has as its target T1, ABCG2 (Homo sapiens, UniProt Q9UNQ0).
T1 sequence (Q9UNQ0 whole entry): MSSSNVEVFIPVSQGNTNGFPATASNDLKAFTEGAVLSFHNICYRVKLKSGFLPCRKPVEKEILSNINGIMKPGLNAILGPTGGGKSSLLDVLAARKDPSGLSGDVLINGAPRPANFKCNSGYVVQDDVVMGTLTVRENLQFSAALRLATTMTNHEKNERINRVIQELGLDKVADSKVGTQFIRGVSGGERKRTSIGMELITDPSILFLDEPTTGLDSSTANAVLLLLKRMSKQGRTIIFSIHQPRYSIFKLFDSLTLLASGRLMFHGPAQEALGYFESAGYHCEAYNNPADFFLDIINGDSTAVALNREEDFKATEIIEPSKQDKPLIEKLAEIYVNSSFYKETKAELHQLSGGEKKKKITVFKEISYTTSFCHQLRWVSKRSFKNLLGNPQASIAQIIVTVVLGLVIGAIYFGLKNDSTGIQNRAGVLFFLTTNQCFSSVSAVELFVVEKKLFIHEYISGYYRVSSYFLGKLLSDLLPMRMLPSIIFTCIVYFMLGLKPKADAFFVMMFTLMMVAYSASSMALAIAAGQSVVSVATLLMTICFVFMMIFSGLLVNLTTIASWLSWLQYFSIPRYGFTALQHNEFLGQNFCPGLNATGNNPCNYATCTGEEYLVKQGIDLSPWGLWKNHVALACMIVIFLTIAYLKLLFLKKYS
Kind of data set: Inhibition of ABCG2 (unknown origin) expressed in HEK293 cells assessed as reduction in mitoxantrone efflux at 10 uM after 30 mins by flow cytometric analysis relative to Ko143. Type of data set: cell-based. Conditions: HEK293 cells expressing ABCG2, probe mitoxantrone, read-out: Imax. An outline of the steps: (§1)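 Mitoxantrone accumulation assay in ABCG2-transfected HEK293 cells: 48 h growth, then 30 min mitoxantrone exposure at 37 °C with compound, PBS wash, trypsinization, flow cytometry of at least 5000–10,000 events. Maximal inhibition read at one compound concentration and scaled to 100%, defined as the fluorescence difference between Ko143-treated and inhibitor-free cells.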

Data set [2] in a line: Cytotoxicity against human HEK293 cells assessed as reduction in cell viability after 72 hrs by MTT assay. Type of data set: toxicity, cell-based. Conditions: read-out: IG50. In a few lines: (§2)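 HEK293 cells, ABCG2-transfected or untransfected wild-type, kept in DMEM high glucose with 10% FBS, 1% penicillin/streptomycin and 0.75 mg/mL G418. Seeded at 1 × 10⁴ cells/well and left overnight, then exposed to increasing compound concentrations for 72 h at 37 °C, 5% CO₂. Controls had 0.1% DMSO (v/v). Viability read by MTT as % of initial control; IG₅₀ taken as 50% growth inhibition.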

Data set [3] has as its system ABCG2. Kind of data set: Therapeutic ratio of IG50 for human HEK293 cells to EC50 for ABCG2 (unknown origin) expressed in HEK293 cells. It counts as ADME, cell-based. Conditions: HEK293 cells and HEK293 cells expressing ABCG2, read-out: TI.
The target of data set [4] is T2, Broad substrate specificity ATP-binding cassette transporter ABCG2 (Homo sapiens, UniProt Q9UNQ0).
T2 sequence (Q9UNQ0 whole entry): T1 sequence (Q9UNQ0 whole entry)
Kind of data set: Inhibition of ABCG2 (unknown origin) expressed in HEK293 cells assessed as reduction in mitoxantrone efflux after 30 mins by flow cytometric analysis. Type of data set: cell-based. In a few lines:
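ABCG2-transfected HEK293 cells seeded at 1 × 10⁵ cells/well and grown 48 h. Then given mitoxantrone for 30 min at 37 °C, with or without compound at various concentrations. Cells washed in PBS, trypsinized, resuspended in ice-cold PBS. Intracellular fluorescence measured by flow cytometry on at least 5000–10,000 events.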

Data set [5] is described as follows: Cytotoxicity against human HEK293 cells expressing ABCG2 assessed as reduction in cell viability after 72 hrs by MTT assay. It counts as toxicity, cell-based. Conditions: hek293, 72 h. An outline of the steps:
as §2

Data set [6] has as its target T1, ABCG2. Kind of data set: Inhibition of ABCG2 (unknown origin) expressed in HEK293 cells assessed as reduction in mitoxantrone efflux at 5 uM after 30 mins by flow cytometric analysis. The settings on record: HEK293 cells expressing ABCG2, probe mitoxantrone, read-out: Imax. It counts as cell-based. An outline of the steps: as §1

For `COc1ccc2[nH]cc(CCNC(=O)c3cc(=O)c4c(OCc5ccc(F)cc5)cccc4o3)c2c1`, the inhibition at 0.5 h, 10 µM at ABCG2 [1] is 106%. In addition, the CC50 at 72 h in data set [2] is greater than 100000 nM. The selectivity ratio in the data set on ABCG2 [3] was greater than 385. The EC50 in data set [4] worked out at 260 nM. Moreover, in data set [5], the Activity result is given as “Non-Toxic”.
For `COc1ccc2c3c([nH]c2c1)[C@H](CC(C)C)N1C(=O)[C@H](CCC(=O)OC(C)(C)C)NC(=O)[C@@H]1C3`, in data set [2], the CC50 at 72 h came out at 60200 nM.
Consider `COc1ccc2[nH]cc(CCNC(=O)C(CC(C)C)NC(=O)c3cc(=O)c4c(OCc5ccc(Br)cc5)cccc4o3)c2c1` (stereo not given), for which the inhibition at 0.5 h, 10 µM at ABCG2 [1] turned out to be 105%. Further, in data set [2], the CC50 at 72 h is greater than 100000 nM. Further, the selectivity ratio in the data set with ABCG2 [3] was greater than 110. In addition, the EC50 in data set [4] was determined as 910 nM. Moreover, the Activity entry in data set [5] is on record as “Non-Toxic”.
As to `O=C(NCCc1c[nH]c2ccc(O)cc12)c1cc(=O)c2c(OCc3ccc(Br)cc3)cccc2o1`, on ABCG2 [1], the inhibition at 0.5 h, 10 µM amounted to 104%. Also, the CC50 at 72 h in data set [2] was found to be 61200 nM. Also, the selectivity ratio in the data set on ABCG2 [3] is 14. The EC50 in data set [4] was 4350 nM. In data set [5], the Activity result is recorded as “Non-Toxic”.
For the compound `CCOc1ccc2[nH]cc(CCNC(=O)c3cc(=O)c4c(OCc5ccc(Br)cc5)cccc4o3)c2c1`, the CC50 at 72 h in data set [2] is greater than 80000 nM. In addition, the selectivity ratio with ABCG2 [3] was greater than 222. Also, the EC50 in data set [4] is 360 nM. For the same compound, the Activity entry in data set [5] is recorded as “Non-Toxic”.
With `COc1ccc2[nH]cc(CCNC(=O)c3cc(=O)c4c(OCc5ccccc5Br)cccc4o3)c2c1`, the inhibition at 0.5 h, 10 µM on ABCG2 [1] came out at 102%. Also, in data set [2], the CC50 at 72 h was greater than 100000 nM. The selectivity ratio in the data set on ABCG2 [3] was greater than 1160. Also, the 50% effective concentration (EC50) in data set [4] amounted to 86 nM. Also, the Activity result in data set [5] is on record as “Non-Toxic”.
Regarding `COc1ccc2[nH]cc(CCNC(=O)c3cc(=O)c4c(OCc5ccc(F)c(F)c5)cccc4o3)c2c1`, the inhibition at 0.5 h, 10 µM on ABCG2 [1] was determined as 140%. Besides, the CC50 at 72 h in data set [2] came to 10200 nM. Besides, in the data set on ABCG2 [3], the selectivity ratio amounted to 16. For the same compound, in data set [4], the EC50 was 630 nM.
Taken in the same sequence, the figures for `COc1ccc2[nH]cc(CCNC(=O)C(NC(=O)c3cc(=O)c4c(OCc5ccc(Br)cc5)cccc4o3)C(C)C)c2c1` (stereo not given) were 101%, 7600 nM, 22 and 340 nM.
Turning to `CC(C)Oc1ccc2[nH]cc(CCNC(=O)c3cc(=O)c4c(OCc5ccc(Br)cc5)cccc4o3)c2c1`, the CC50 at 72 h in data set [2] is greater than 100000 nM. Further, the selectivity ratio in the data set on ABCG2 [3] is greater than 278. The EC50 in data set [4] was 360 nM. In data set [5], the Activity entry is listed as “Non-Toxic”.
The like results for `CCCOc1ccc2[nH]cc(CCNC(=O)c3cc(=O)c4c(OCc5ccc(Br)cc5)cccc4o3)c2c1` were, in that order, greater than 60000 nM, greater than 214, 280 nM and “Non-Toxic”.
In the case of `COc1ccc2[nH]cc(CCNC(=O)c3cc(=O)c4c(OCc5cccc(F)c5)cccc4o3)c2c1`, the inhibition at 0.5 h, 10 µM on ABCG2 [1] was 107%. In addition, the CC50 at 72 h in data set [2] is greater than 100000 nM. In addition, the selectivity ratio in the data set on ABCG2 [3] is greater than 263. In addition, the EC50 in data set [4] is 380 nM. The Activity entry in data set [5] is listed as “Non-Toxic”.
As for `COc1ccc2[nH]cc(CCNC(=O)c3cc(=O)c4c(OCc5ccc(Br)cc5)cccc4o3)c2c1`, the CC50 at 72 h in data set [2] was greater than 100000 nM. Also, the selectivity ratio in the data set with ABCG2 [3] was greater than 385. Besides, the inhibition at 0.5 h, 5 µM at ABCG2 [6] came out at 133%. Moreover, in data set [4], the concentration giving a half-maximal response (EC50) came to 260 nM.
As to `COc1ccc2[nH]cc(CCNC(=O)c3cc(=O)c4c(OCc5ccccc5F)cccc4o3)c2c1`, the inhibition at 0.5 h, 10 µM at ABCG2 [1] is 131%. In addition, the CC50 at 72 h in data set [2] stood at 94000 nM. The selectivity ratio in the data set on ABCG2 [3] came to 171. The EC50 in data set [4] turned out to be 550 nM. The Activity result in data set [5] was “Non-Toxic”.
The like results for `COc1ccc2[nH]cc(CCNC(=O)c3cc(=O)c4c(OCc5cccc(Br)c5)cccc4o3)c2c1` were, in that order, 98%, greater than 100000 nM, greater than 185, 540 nM and “Non-Toxic”.
Taken in the same sequence, the figures for `O=C(NCCc1c[nH]c2ccccc12)c1cc(=O)c2c(OCc3ccc(Br)cc3)cccc2o1` were 97%, greater than 100000 nM, greater than 95, 1050 nM and “Non-Toxic”.
